Assay [1] deals with Canis familiaris. The assay is described as follows: Percent of normal beats 20 min after 5 mg/kg given over 5 min by i.v. infusion. Type of assay: functional, Canis lupus familiaris. To be noted: route intravenous. An outline of the steps: (§1)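 Coronary-artery-ligated dogs with ventricular arrhythmias received 5 mg/kg iv in 10–20 mL isotonic saline, infused over 5 min. Limb lead II ECG was monitored continuously for up to 6 h or until activity ended. Percent normal sinus beats was scored at control, end of dose, 20 min and 1 h. Results are mean ± SEM for n≥3 and mean ± SD for n=2.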

For assay [2], the system named is Canis familiaris. Description: Activity rating following 5 mg/kg i.v. administration. To be noted: route intravenous.
Assay [3] concerns Canis familiaris. Description: Percent of normal beats 1 hr after 5 mg/kg given over 5 min by i.v. infusion. It is filed as functional, Canis lupus familiaris. To be noted: route intravenous. An outline of the steps: as §1
In assay [4] the test system is Canis familiaris. The assay is described as follows: Percent of normal beats after 5 mg/kg given over 5 min by i.v. infusion. It is filed as functional, Canis lupus familiaris. As to conditions: route intravenous. In outline: as §1
Assay [5] has as its system Canis familiaris. The assay is described as follows: […] 1 h after a dose of 5 mg/kg given intravenously over a 5-min period in normal dogs. Type of assay: functional, Canis lupus familiaris. To be noted: route intravenous.
Assay [6] deals with Canis familiaris. The assay is described as follows: Degree of tachycardia in conscious normal dogs. It is filed as functional, Canis lupus familiaris. An outline of the steps: (§2)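 Conscious normal dogs, trained to sit quietly while sling-restrained, received 5 mg/kg iv over 5 min, as in the ligated-dog protocol. Heart rate came from continuous limb lead II ECG at control, end of dose, 20 min and 1 h. Dogs above 140 beats/min were followed until the rate fell to 140. Degree was graded severe ≥200, moderate 160–199, slight <160 with a rise ≥20, none ≤20 change. Duration was graded long >2 h, moderate 0.5–2 h, short <0.5 h.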

The subject of assay [7] is Canis familiaris. The assay is described as follows: […] at the end of the dose.(5 mg/kg was given intravenously over a 5-min period in normal dogs.). Type of assay: functional, Canis lupus familiaris.
For assay [8], the system named is Canis familiaris. Description: […] 20 min after a dose of 5 mg/kg given intravenously over a 5-min period in normal dogs. Type of assay: functional, Canis lupus familiaris. As to conditions: route intravenous.
Assay [9] relates to Canis familiaris. The assay is described as follows: Period of tachycardiac effect in conscious normal dogs; 0.5-2. Type of assay: functional, Canis lupus familiaris. In outline:
as §2

The test system of assay [10] is Canis familiaris. Description: Degree of tachycardia in conscious normal dogs; 160-199. It is filed as functional, Canis lupus familiaris. An outline of the steps:
(§3)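 Conscious normal dogs, trained to sit quietly while sling restrained, were given 5 mg/kg iv as an infusion over 5 min in isotonic saline. Heart rate came from continuous limb lead II ECG during a control period, at end of dose, and at 20 min and 1 h. Degree bands were ≥200, 160–199, and <160 beats/min after a rise of ≥20. Duration bands were >2 h, 0.5–2 h and <0.5 h. Two dogs were used.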

In assay [11] the test system is Canis familiaris. The assay is described as follows: Period of tachycardiac effect in conscious normal dogs. Type of assay: functional, Canis lupus familiaris. An outline of the steps:
as §3

Assay [12] has as its system Canis familiaris. The assay is described as follows: […] 1 h after a dose of 5 mg/kg given intravenously over a 5-min period […]. Type of assay: functional, Canis lupus familiaris. To be noted: route intravenous. An outline of the steps: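 Dogs with coronary artery ligation and ventricular arrhythmia received 5 mg/kg iv in 10–20 mL isotonic saline, infused over 5 min. Limb lead II ECG was monitored continuously for up to 6 h. Percent normal sinus beats was scored at control, at end of dose, and at 20 min and 1 h. Values are mean ± SEM for three or more animals and mean ± SD for two.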

Assay [13] concerns Canis familiaris. The assay is described as follows: Degree of tachycardiac effect in conscious normal dogs.

A value given as a limit tells only on which side of the number the result lay.

For the molecule `Cc1ccccc1C(OCC(O)CN1CCCCC1)c1ccccc1C.O=C(O)C(=O)O` (configuration not stated), the Normal beats came out at 31% in the assay with Canis familiaris [1], 16% with Canis familiaris [3] and 79% in the assay with Canis familiaris [4]. In the assay on Canis familiaris [2], this molecule had an Activity rating of 21.

As to `Cc1ccccc1C(OCC(O)CN1CCCCC1C)c1ccccc1C.O=C(O)C(=O)O` (configuration not stated), the figures for the Normal beats in the assay with Canis familiaris [1], with Canis familiaris [3] and in the assay on Canis familiaris [4] were 44%, 24% and 49%, respectively. The molecule also came in with an Activity rating with Canis familiaris [2] of 36.

For the molecule `CC1CCC(C)N1CC(O)COC(c1ccccc1)c1ccccc1` (configuration not stated), the Heart rate is recorded as 102 beats min-1 in the assay on Canis familiaris [5], 140 beats min-1 with Canis familiaris [7] and 117 beats min-1 in the assay on Canis familiaris [8]. In addition, the Rating in the assay on Canis familiaris [6] is less than 160 beats min-1; in the assay on Canis familiaris [9] it was 0.5 h. Moreover, the Normal beats in the assay on Canis familiaris [1] was 39%; with Canis familiaris [3], 12%; with Canis familiaris [4], 96%. The Activity rating with Canis familiaris [2] is 36.

In the case of `C[N+](C)(C)CC(O)COC(c1ccccc1)c1ccccc1` (configuration not stated), the results for the Heart rate with Canis familiaris [5], with Canis familiaris [7] and in the assay on Canis familiaris [8] were 118 beats min-1, 242 beats min-1 and 135 beats min-1, respectively. Further, the Rating with Canis familiaris [6] is greater than 200 beats min-1; in the assay on Canis familiaris [9], 0.5 h. In addition, the Normal beats came to 1% in the assay on Canis familiaris [1], 0% in the assay on Canis familiaris [3] and 52% with Canis familiaris [4]. Moreover, the Activity rating with Canis familiaris [2] is listed as 9.

Take `CC1CCCC(C)[N+]1(C)CC(O)COC(c1ccccc1)c1ccccc1.[Cl-]` (configuration not stated): the Heart rate in the assay on Canis familiaris [5] worked out at 101 beats min-1; in the assay with Canis familiaris [7], 167 beats min-1; with Canis familiaris [8], 152 beats min-1. Moreover, the results for the Rating in the assay with Canis familiaris [10] and in the assay on Canis familiaris [11] were 160 beats min-1 and less than 0.5 h, respectively. Also, the Normal beats worked out at 33% in the assay with Canis familiaris [1], 28% in the assay on Canis familiaris [3] and 15% with Canis familiaris [4]. The molecule further gave an Activity rating in the assay with Canis familiaris [2] of 15.

`CC(OCC(O)CN1C(C)CCCC1C)c1ccccc1` (configuration not stated): the Heart rate is on record as 144 beats min-1 in the assay on Canis familiaris [5], 156 beats min-1 in the assay on Canis familiaris [7] and 101 beats min-1 with Canis familiaris [8]. The Rating in the assay with Canis familiaris [6] is less than 160 beats min-1; with Canis familiaris [11] it was greater than 2 h. Moreover, the Normal beats in the assay on Canis familiaris [1] came out at 16%; in the assay with Canis familiaris [3] it was 11%; in the assay on Canis familiaris [4], 62%. This molecule also yielded an Activity rating in the assay on Canis familiaris [2] of 13.

As for `CC1CCCC(C)N1CC(O)CSC(c1ccccc1)c1ccccc1` (configuration not stated), the Heart rate in the assay with Canis familiaris [12] is reported as 148 beats min-1; in the assay with Canis familiaris [7], 185 beats min-1; in the assay with Canis familiaris [8], 148 beats min-1. Also, the Rating in the assay on Canis familiaris [10] is 160 beats min-1; in the assay on Canis familiaris [11], less than 0.5 h. For the same molecule, the figures for the Normal beats with Canis familiaris [1], in the assay on Canis familiaris [3] and in the assay with Canis familiaris [4] were 49%, 42% and 95%, respectively. Further, in the assay on Canis familiaris [2], the Activity rating amounted to 51.

For the molecule `Cc1ccccc1C(OCC(O)CN1C(C)CCCC1C)c1ccccc1` (configuration not stated), the Heart rate is recorded as 134 beats min-1 with Canis familiaris [5], 153 beats min-1 in the assay with Canis familiaris [7] and 153 beats min-1 in the assay on Canis familiaris [8]. Also, the values for the Rating in the assay with Canis familiaris [10] and in the assay on Canis familiaris [9] were 160 beats min-1 and 0.5 h, respectively. Besides, the Normal beats with Canis familiaris [1] came to 71%; with Canis familiaris [3] it was 81%; in the assay on Canis familiaris [4], 87%. Also, the Activity rating with Canis familiaris [2] amounted to 68.

In the case of `CC1CCCC(C)N1CC(O)COC(c1ccccc1)c1ccccc1` (configuration not stated), the Heart rate came out at 150 beats min-1 with Canis familiaris [5], 172 beats min-1 in the assay on Canis familiaris [7] and 171 beats min-1 with Canis familiaris [8]. The Rating in the assay on Canis familiaris [10] came out at 160 beats min-1; with Canis familiaris [9], 0.5 h. The values for the Normal beats in the assay on Canis familiaris [1], in the assay on Canis familiaris [3] and in the assay with Canis familiaris [4] were 67%, 53% and 88%, respectively. This molecule also returned an Activity rating with Canis familiaris [2] of 56.

For `Cc1ccccc1C(OCC(O)CN1C(C)CCCC1C)c1ccccc1C` (configuration not stated), the Heart rate in the assay on Canis familiaris [5] was 142 beats min-1; with Canis familiaris [7], 153 beats min-1; with Canis familiaris [8], 113 beats min-1. For the same molecule, the Rating in the assay with Canis familiaris [6] is less than 160 beats min-1; in the assay on Canis familiaris [11], less than 0.5 h. Besides, the Normal beats in the assay on Canis familiaris [1] turned out to be 68%; in the assay with Canis familiaris [3], 50%; in the assay on Canis familiaris [4], 87%. The Activity rating in the assay on Canis familiaris [2] came to 51.

Take `Cc1cccc(C)c1C(OCC(O)CN1C(C)CCCC1C)c1c(C)cccc1C` (configuration not stated): the Normal beats in the assay with Canis familiaris [1] is given as 76%; with Canis familiaris [3], 54%; in the assay on Canis familiaris [4], 49%. Also, the Activity rating in the assay on Canis familiaris [2] was determined as 47.

As to `COc1ccccc1C(OCC(O)CN1C(C)CCCC1C)c1ccccc1OC` (configuration not stated), the Heart rate was determined as 232 beats min-1 in the assay with Canis familiaris [5], 234 beats min-1 in the assay on Canis familiaris [7] and 232 beats min-1 in the assay on Canis familiaris [8]. Also, the figures for the Rating in the assay with Canis familiaris [6] and in the assay on Canis familiaris [11] were greater than 200 beats min-1 and greater than 2 h, respectively. In addition, the results for the Normal beats in the assay on Canis familiaris [1], with Canis familiaris [3] and in the assay with Canis familiaris [4] were 62%, 33% and 100%, respectively. This molecule returned an Activity rating with Canis familiaris [2] of 57.

For the molecule `Cc1cccc(C)c1C(OCC(O)CN1C(C)CCCC1C)c1ccccc1` (configuration not stated), the figures for the Normal beats in the assay with Canis familiaris [1], in the assay with Canis familiaris [3] and in the assay with Canis familiaris [4] were 19%, 16% and 60%, respectively. The Activity rating in the assay with Canis familiaris [2] turned out to be 8.

Take `CCN(CC)CC(=O)Nc1c(C)cccc1C.Cl`: the values for the Normal beats in the assay on Canis familiaris [1], in the assay with Canis familiaris [3] and in the assay with Canis familiaris [4] were 23%, 9% and 86%, respectively. The same molecule yielded an Activity rating in the assay on Canis familiaris [2] of 20.

`CN(C)CC(O)COC(c1ccccc1)c1ccccc1.Cl` (configuration not stated) displayed a Rating in the assay on Canis familiaris [13] of less than 20 beats min-1. Also, the Heart rate is given as 110 beats min-1 in the assay on Canis familiaris [5], 121 beats min-1 in the assay with Canis familiaris [7] and 115 beats min-1 with Canis familiaris [8]. Besides, the figures for the Normal beats in the assay with Canis familiaris [1], with Canis familiaris [3] and with Canis familiaris [4] were 25%, 15% and 61%, respectively. This molecule showed an Activity rating with Canis familiaris [2] of 19.

Take `CC1CCCC(C)N1CC(O)CNC(c1ccccc1)c1ccccc1.Cl.Cl` (configuration not stated): the Heart rate with Canis familiaris [5] is given as 122 beats min-1; with Canis familiaris [7], 141 beats min-1; with Canis familiaris [8] it was 132 beats min-1. Further, the Rating with Canis familiaris [6] was less than 160 beats min-1; in the assay with Canis familiaris [11], less than 0.5 h. Besides, the figures for the Normal beats in the assay on Canis familiaris [1], in the assay with Canis familiaris [3] and in the assay on Canis familiaris [4] were 47%, 30% and 92%, respectively. The molecule also returned an Activity rating in the assay with Canis familiaris [2] of 44.

On to `CCN(CC)CCNC(=O)c1ccc(N)cc1.Cl` [PROCAINAMIDE HYDROCHLORIDE], for which the Normal beats with Canis familiaris [1] turned out to be 66%; in the assay with Canis familiaris [3] it was 34%; in the assay with Canis familiaris [4] it was 72%. Moreover, in the assay on Canis familiaris [2], the Activity rating is 52.

The values are drawn from ChEMBL document CHEMBL1125756, “Synthesis and antiarrhythmic activity of alpha-[(diarylmethoxy)methyl]-1-piperidineethanols” (1991).
